The source made the active and inactive calls. No cut-off for these calls is given here.
Experiments:
[1] = test system: MC3T3-E1; assay: Increase in BMP2 expression in mouse MC3T3-E1 cells expressing pBMP2delta1 mutant at 1 uM after 4 hrs by luciferase method relative to control; assay type: functional, cell-based
Procedure, shortened: (§1)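 MC3T3-E1 cells transfected with BMP-2 promoter–luciferase constructs (full promoter or deletions), treated with 1 μm or vehicle for 4 h; Dual-Luciferase assay; means ± S.D.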

[2] = test system: MC3T3-E1; assay: Increase in BMP2 expression in mouse MC3T3-E1 cells expressing pBMP2delta2 mutant at 1 uM after 4 hrs by luciferase method relative to control; assay type: functional, cell-based; procedure, shortened: as §1
[3] = test system: MC3T3-E1; assay: Reversal of induction in ER.DNA complex in mouse MC3T3-E1 cells at 1 uM by RT-PCR in presence of tamoxifen; assay type: functional, cell-based
Procedure, shortened: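 BMP-2 promoter quantified by real-time PCR (45 cycles, 61 °C anneal), reported as IP-to-input Ct ratio. DN-Src by 3 μg vector, PP2 at 10 μM; ICI182780 and tamoxifen at indicated concentrations.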

[4] = Reversal of induction in BMP2 expression in mouse MC3T3-E1 cells at 1 uM by Western blot in presence of PP2; assay type: functional, cell-based
Procedure, shortened: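 Src phosphorylation, ERα nuclear translocation and BMP-2 protein analysed by Western blot with ECL detection. Three independent experiments.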

[5] = test system: Osteoblast; assay: Effect on twist gene homolog 1 gene expression in rat primary osteoblast cells assessed as expression ratio of treated to untreated control by microarray analysis; assay type: functional
Procedure, shortened: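 GEArray Q series Mouse Osteogenesis cDNA array profiling osteogenic-differentiation genes in treated versus vehicle-treated primary osteoblasts.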

[6] = Reversal of increase in pBMP2 expression in rat primary osteoblast cells at 1 uM by luciferase method in presence of PP2; assay type: functional, cell-based
[7] = test system: MDA-MB-231; assay: Reversal of inhibition in anchorage-independent colony formation of human MDA-MB-231 cells transfected with FOXO3a-specific small interfering RNA by soft agar colony forming assay; assay type: functional, cell-based
[8] = test system: MDA-MB-231; assay: Enhancement of FOXO3a nuclear accumulation in human MDA-MB-231 cells transfected with dominant negative Akt mutant; assay type: functional, cell-based
Procedure, shortened: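 MDA-MB-231 cells transfected with vector, constitutively active Akt or dominant negative Akt, treated ± compound; analyzed by Western blotting and BMP-2 promoter luciferase activity.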

[9] = test system: MDA-MB-231; assay: Decrease in Akt activation in human MDA-MB-231 cells expressing FOXO3a-specific small interfering RNA xenografted in nude mice at 10 mg/kg for 2 days; assay type: functional, organism-based; parameters: dose 10 mg/kg
Procedure, shortened: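 MDA-MB-231 cells were cotransfected with FOXO3a siRNA (pSuper) and pcDNA3 at a 10:1 ratio. Stable pools were selected in 800 μg/ml G418 for 4 weeks, and control siRNA pools were made the same way. […] Akt phosphorylation was then assessed in the primary tumors.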

[10] = test system: MDA-MB-231; assay: Induction of FOXO3a nuclear accumulation in human MDA-MB-231 cells FOXO3a-specific small interfering RNA xenografted in nude mice at 10 mg/kg for 2 days; assay type: functional, organism-based; parameters: dose 10 mg/kg
[11] = test system: MDA-MB-231; assay: Reduction in anchorage-independent colony formation of human MDA-MB-231 cells at 1 uM by soft agar colony forming assay; assay type: functional, cell-based
Procedure, shortened: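 Seeded in 0.35% noble agar in DMEM/10% FBS over a 0.7% agar bed. Colonies of at least 50 μm counted after 3 weeks under a dissecting microscope, six replicates per treatment. Three separate experiments.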

[12] = test system: Osteoblast; assay: Effect on alkaline phosphatase 2 gene expression in rat primary osteoblast cells assessed as expression ratio of treated to untreated control by microarray analysis; assay type: functional
[13] = test system: Osteoblast; assay: Effect on procollagen 4 alpha 1 gene expression in rat primary osteoblast cells assessed as expression ratio of treated to untreated control by microarray analysis; assay type: functional
Procedure, shortened: (§2)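 Resveratrol-treated and vehicle-treated primary osteoblasts were profiled on a mouse osteogenesis-focused cDNA array (GEArray Q series) built to track gene expression during osteogenic differentiation. Each gene's signal in treated cells was expressed as a ratio to untreated control.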

[14] = test system: MC3T3-E1; assay: Increase in proliferation of mouse MC3T3-E1 cells assessed as fraction of cells in S phase at 0.1 to 10 uM after 24 hr by flow cytometry; assay type: functional, cell-based
[15] = test system: MCF7; assay: Antiproliferative activity against human MCF7 cells at 1 uM by flow cytometry; assay type: functional, cell-based
Procedure, shortened: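 Proliferation was measured by DNA flow cytometry. Incubations were run in triplicate across three separate experiments, and values are means ± S.D.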

[16] = Reversal of increase in pBMP2 expression in mouse MC3T3-E1 cells transfected with dominant-negative mutant Src expression vector at 1 uM by luciferase method; assay type: functional, cell-based
Procedure, shortened: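 BMP-2 promoter activity measured by dual-luciferase assay and expressed relative to the untreated vector control.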

[17] = target: Alkaline phosphatase, germ cell type (Homo sapiens) (UniProt P10696); assay: Increase in ALP activity in human MG63 cells at 0.1 to 10 uM after 7 days; assay type: cell-based; settings: MG-63
Alkaline phosphatase, germ cell type (Homo sapiens), sequence (P10696 20-503 limits assumed): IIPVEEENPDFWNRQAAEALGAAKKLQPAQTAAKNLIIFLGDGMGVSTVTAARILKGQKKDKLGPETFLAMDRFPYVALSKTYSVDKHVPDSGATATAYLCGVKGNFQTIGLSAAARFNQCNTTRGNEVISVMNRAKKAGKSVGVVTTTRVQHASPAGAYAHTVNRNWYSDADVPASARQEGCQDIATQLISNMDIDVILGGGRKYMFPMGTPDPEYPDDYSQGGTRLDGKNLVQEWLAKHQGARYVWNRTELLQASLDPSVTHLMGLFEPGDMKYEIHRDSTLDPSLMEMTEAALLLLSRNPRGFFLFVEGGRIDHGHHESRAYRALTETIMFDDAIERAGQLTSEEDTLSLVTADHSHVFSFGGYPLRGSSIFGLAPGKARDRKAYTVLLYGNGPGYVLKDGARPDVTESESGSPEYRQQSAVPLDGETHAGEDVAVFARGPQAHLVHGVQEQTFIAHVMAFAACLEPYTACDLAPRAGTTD

[18] = test system: MG-63; assay: Increase in osteocalcin mRNA levels in human MG63 cells at 1 uM after 72 hrs by RT-PCR; assay type: functional, cell-based
Procedure, shortened: (§3)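 Cells treated with 1 μm for 72 h; osteocalcin and osteopontin mRNA by RT-PCR, 30 cycles (95/52/72 °C, 1 min each), ethidium bromide–stained agarose gels; repeated at least twice from at least two cDNA preparations.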

[19] = test system: MG-63; assay: Increase in osteocalcin levels in human MG63 cells at 1 uM after 72 hrs by ELISA; assay type: functional, cell-based
Procedure, shortened: (§4)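 Cells treated with 1 μm for 72 h; osteocalcin or osteopontin in culture medium by sandwich ELISA, HRP-streptavidin/TMB, 450 nm; percent change versus untreated control.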

[20] = test system: MG-63; assay: Increase in osteopontin mRNA levels in human MG63 cells at 1 uM after 72 hrs by RT-PCR; assay type: functional, cell-based; procedure, shortened: as §3
[21] = test system: Osteoblast; assay: Increase in osteopontin levels in rat primary osteoblast cells at 1 uM after 72 hrs by ELISA; assay type: functional, cell-based; procedure, shortened: as §4
[22] = test system: MC3T3-E1; assay: Inhibition of TNF-alpha-induced apoptosis in mouse MC3T3-E1 cells after 24 hrs by flow cytometry; assay type: functional, cell-based
Procedure, shortened: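 Cells washed in PBS, held 30 min in 0.5% Triton X-100/PBS/0.05% RNase A, then propidium iodide (50 μg/ml) added and kept on ice 15–30 min. Apoptosis is the hypodiploid fraction below the G0/G1 peak, by flow cytometry. Run in triplicate and repeated on three occasions.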

[23] = test system: Osteoblast; assay: Effect on growth differentiation factor 10 gene expression in rat primary osteoblast cells assessed as expression ratio of treated to untreated control by microarray analysis; assay type: functional; procedure, shortened: as §2
[24] = test system: Osteoblast; assay: Effect on bone morphogenetic protein 1 gene expression in rat primary osteoblast cells assessed as expression ratio of treated to untreated control by microarray analysis; assay type: functional
[25] = test system: Osteoblast; assay: Effect on bone morphogenetic protein 6 gene expression in rat primary osteoblast cells assessed as expression ratio of treated to untreated control by microarray analysis; assay type: functional
[26] = test system: Osteoblast; assay: Effect on procollagen 9 alpha 3 gene expression in rat primary osteoblast cells assessed as expression ratio of treated to untreated control by microarray analysis; assay type: functional; procedure, shortened: as §2
[27] = test system: Osteoblast; assay: Effect on procollagen 4 alpha 4 gene expression in rat primary osteoblast cells assessed as expression ratio of treated to untreated control by microarray analysis; assay type: functional; procedure, shortened: as §2
[28] = test system: Osteoblast; assay: Effect on integrin beta 1 gene expression in rat primary osteoblast cells assessed as expression ratio of treated to untreated control by microarray analysis; assay type: functional; procedure, shortened: as §2
[29] = test system: Osteoblast; assay: Effect on MAD homolog 1 gene expression in rat primary osteoblast cells assessed as expression ratio of treated to untreated control by microarray analysis; assay type: functional
[30] = test system: Osteoblast; assay: Effect on runt related transcription factor 2 gene expression in rat primary osteoblast cells assessed as expression ratio of treated to untreated control by microarray analysis; assay type: functional; procedure, shortened: as §2

For Oc1ccc(/C=C/c2cc(O)cc(O)c2)cc1 [RESVERATROL], the Activity [1] was “Active”, the Activity [2] was “inactive” and the Activity [3] was “Dose-dependent effect”. The Activity [4] was “Active”, the Ratio [5] was 3.77 and the Activity [6] was “Active”. The Activity [7] was “Active”, the Activity [8] was “Active” and the Activity [9] was “Active”. For the same compound, the Activity [10] was “Active”, the Activity [11] was “Active” and the Ratio [12] was 8.63. For the same compound, the Ratio [13] was 8.15, the Activity [14] was “Active” and the Activity [15] was “Active”. The Activity [16] was “Active”, the Activity [17] was “Active” and the Activity [18] was “Active”. The Activity [19] was “Active”, the Activity [20] was “Active” and the Activity [21] was “Active”. The Activity [22] was “Active”, the Ratio [23] was 0.93 and the Ratio [24] was 1.5. It also gave a Ratio [25] of 3.38, a Ratio [26] of 6.67 and a Ratio [27] of 4.98. For the same compound, the Ratio [28] was 2.97, the Ratio [29] was 3.24 and the Ratio [30] was 3.26.

— ChEMBL document CHEMBL1156469 (2007)
